Assay results published in ChEMBL document CHEMBL1138889, “Development of N-2,4-pyrimidine-N-phenyl-N'-phenyl ureas as inhibitors of tumor necrosis factor alpha (TNF-alpha) synthesis. Part 1” (Bioorg Med Chem Lett, 2006).

Columns and labels:
[1] = target: T1, Mitogen-activated protein kinase 14 (Homo sapiens, UniProt Q16539); assay: Inhibition of LPS-stimulated TNFalpha production in human THP1 cells; type: functional, cell-based, THP-1
Outline: (§1)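 THP-1 human monocytic cells, in duplicate cultures, were preincubated with or without inhibitor for 15 min. TNF-α release was then stimulated with LPS at 1 µg/ml final. Secreted TNF-α was quantified by ELISA 4 h after stimulation. Cell viability after the 4 h incubation was assessed by MTS assay.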

[2] = target: T1, Mitogen-activated protein kinase 14; assay: Inhibition of LPS-stimulated TNFalpha production in human THP1 cells at 1 uM; type: functional, cell-based; conditions: THP-1; outline: as §1

T1 sequence (Q16539 whole entry): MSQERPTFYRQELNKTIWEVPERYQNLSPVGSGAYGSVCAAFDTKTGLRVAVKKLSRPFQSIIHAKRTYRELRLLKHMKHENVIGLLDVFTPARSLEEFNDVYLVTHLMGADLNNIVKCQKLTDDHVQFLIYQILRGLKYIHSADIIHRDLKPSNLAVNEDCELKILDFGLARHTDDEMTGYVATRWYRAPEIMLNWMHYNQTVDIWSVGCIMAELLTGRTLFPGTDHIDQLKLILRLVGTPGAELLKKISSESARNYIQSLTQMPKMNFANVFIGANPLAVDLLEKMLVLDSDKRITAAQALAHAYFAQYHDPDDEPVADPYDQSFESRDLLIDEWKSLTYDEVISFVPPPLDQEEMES

Row | Compound | IC50 [1] [nM] | inhibition [2] [%]
1 | COC[C@H](C)Nc1nccc(N(C(=O)Nc2ccccc2C)c2ccccc2)n1 | 1000 | –
2 | CN1CCN(c2nccc(N(C(=O)Nc3ccccc3Cl)c3ccc(F)cc3)n2)CC1 | > 5000 | –
3 | C[C@H](Nc1nccc(N(C(=O)Nc2c(Cl)cccc2Cl)c2ccc(F)cc2)n1)C(C)(C)O | – | 63
4 | COCC(C)Nc1nccc(N(N)C(=O)Nc2ccccc2Cl)n1 (single isomer, unassigned) | > 5000 | –
5 | C[C@H](Nc1nccc(N(C(=O)Nc2ccccc2Cl)c2ccc(F)cc2)n1)c1ccccc1 (stereo in doubt; 5h) | 843 | –
6 | COc1ccc(N(C(=O)Nc2ccccc2C)c2ccnc(N[C@@H](C)C(C)(C)O)n2)cc1 | 135 | –
7 | COC[C@H](C)Nc1nccc(N(C(=O)Nc2ccccc2C)c2ccc(F)cc2)n1 | 3650 | –
8 | Cc1ccccc1NC(=O)N(c1ccc(F)cc1)c1ccnc(N[C@@H](C)C(C)(C)O)n1 | 176 | –
9 | COC[C@H](C)Nc1nccc(N(C(=O)Nc2ccccc2Cl)c2ccc(N(C)C)cc2)n1 | > 5000 | –
10 | CCOC(=O)N1CCC(Nc2nccc(N(C(=O)Nc3ccccc3Cl)c3ccc(F)cc3)n2)CC1 | 3610 | –
11 | O=C(Nc1ccccc1Cl)N(c1ccc(F)cc1)c1ccnc(NC2CCOCC2)n1 | 539 | –
12 | O=C(Nc1ccccc1Cl)N(c1ccc(F)cc1)c1ccnc(N2CCOCC2)n1 | > 5000 | –
13 | COC[C@H](C)Nc1nccc(N(C)C(=O)Nc2ccccc2C)n1 | > 5000 | –
14 | C[C@H](Nc1nccc(N(C(=O)Nc2ccccc2Cl)c2ccc(F)cc2)n1)c1ccccc1 (stereo in doubt; 5i) | > 5000 | –
15 | COc1ccc(N(C(=O)Nc2ccccc2Cl)c2ccnc(N[C@@H](C)C(C)(C)O)n2)cc1 | 92 | –
16 | C[C@H](Nc1nccc(N(C(=O)Nc2ccccc2Cl)c2ccc(F)cc2)n1)C(C)(C)O | 122 | –
17 | C[C@H](Nc1nccc(N(C(=O)Nc2ccccc2Cl)c2ccccc2)n1)C(C)(C)O | 718 | –
18 | COC[C@H](C)Nc1nccc(N(C(=O)Nc2ccc(C(F)(F)F)cc2)c2ccc(F)cc2)n1 | > 5000 | –
19 | COC[C@H](C)Nc1nccc(N(C(=O)Nc2ccccc2Cl)c2ccc(F)cc2)n1 | 3100 | –
20 | COC[C@H](C)Nc1nccc(N(C(=O)Nc2ccccc2F)c2ccc(F)cc2)n1 | 2880 | –
21 | CCCS(=O)(=O)N1CCC(Nc2nccc(N(C(=O)Nc3ccccc3Cl)c3ccc(F)cc3)n2)CC1 | 1420 | –
22 | Cc1ccccc1NC(=O)N(c1ccc(N(C)C)cc1)c1ccnc(N[C@@H](C)c2ccccc2)n1 | > 5000 | –
23 | C[C@H](Nc1nccc(N(C(=O)Nc2ccccc2Cl)c2cccc(F)c2)n1)c1ccccc1 | 6160 | –
